Test [1] concerns Trichinella spiralis. Kind of test: Antitrichinellosis activity against Trichinella spiralis assessed as parasites viability at 5 ug/ml after 24 hrs by stereomicroscopy. The class given is functional. In outline:
(§1)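 Encapsulated larvae, 100 per 1 ml physiological solution (Campbell's method), exposed to compound dissolved in DMSO at 5 µg/ml; incubated in a humid thermostatted chamber at 37 °C. Larval vitality checked by stereomicroscopy at 24 and 48 h.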

Test [2] relates to Trichinella spiralis. Briefly: Antitrichinellosis activity against Trichinella spiralis assessed as parasites viability at 5 ug/ml after 48 hrs by stereomicroscopy. The test is classed as functional. In outline:
as §1

A further test relates to Paramecium caudatum. Briefly: Antiprotozoal activity against Paramecium caudatum assessed as parasites viability at 1 ug/ml after 15-20 mins by stereomicroscopy. The test is classed as functional. In outline: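 Paramecia from dry-hay maceration culture; 2–3 drops of culture added to a drop of compound in DMSO (1 µg/ml) in a Petri dish. Motility and cell integrity followed stereomicroscopically over minutes after addition.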

A further test has as its system Giardia muris. Kind of test: Antiprotozoal activity against Giardia muris infected in white mouse assessed as presence of cysts in mouse faeces at 0.5 ug/ml, po after 5 days by microscopy. The test is classed as functional, organism-based. The following applies: Feces. In outline: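 Infected white mice (five per group) dosed p.o. once daily by thin metal oesophageal probe, 0.5 µg/ml pro die as 0.5 ml DMSO solution, for 5 days; untreated and DMSO-only control groups. After the course, faeces stained with Lugol's solution and examined microscopically for cysts.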

Activity calls are given as the source filed them. The calls are words filed in the database; no cut-off is given here.

`CCOC(=O)c1sc2nc(CCn3cnc4ccccc43)[nH]c(=O)c2c1C`: the Efficacy in the test with Trichinella spiralis [1] turned out to be 79.8%; in the test on Trichinella spiralis [2], 85.3%. Also, the outcome in the test on Paramecium caudatum and in the test on Giardia muris was Active.
Regarding `O=c1[nH]c(CCSc2nc3ccccc3n2[N+](=O)[O-])nc2sc3c(c12)CCCC3`, the Efficacy in the test on Trichinella spiralis [1] and with Trichinella spiralis [2] was 90.1% throughout. Besides, the result in the test on Paramecium caudatum and in the test on Giardia muris was Active.
With `CCOC(=O)c1sc2nc(CCSc3nc4cc([N+](=O)[O-])ccc4[nH]3)[nH]c(=O)c2c1C`, the Efficacy in the test with Trichinella spiralis [1] was 50%; with Trichinella spiralis [2] it was 80.05%. Besides, the result in the test on Paramecium caudatum and in the test with Giardia muris was Active.
In the case of `Cn1c(SCCc2nc3sc4c(c3c(=O)[nH]2)CCCC4)nc2ccccc21`, the Efficacy with Trichinella spiralis [1] is 40.05%; in the test on Trichinella spiralis [2], 89.9%. In addition, the result in the test on Paramecium caudatum and in the test on Giardia muris was Active.
As for `O=c1[nH]c(CCn2cnc3cc([N+](=O)[O-])ccc32)nc2sc3c(c12)CCCC3`, the Efficacy with Trichinella spiralis [1] and in the test on Trichinella spiralis [2] was 95.05% throughout. For the same molecule, the result in the test with Paramecium caudatum and in the test on Giardia muris was Active.
`CCOC(=O)c1sc2nc(CCSc3nc4ccccc4n3CC)[nH]c(=O)c2c1C`: the Efficacy is listed as 39.07% in the test on Trichinella spiralis [1] and 59.75% in the test on Trichinella spiralis [2]. Moreover, the outcome in the test with Paramecium caudatum and in the test with Giardia muris was Active.
For `CCCSc1ccc2[nH]c(NC(=O)OC)nc2c1` [ALBENDAZOLE], the values for the Efficacy in the test on Trichinella spiralis [1] and in the test on Trichinella spiralis [2] were 10.6% and 14.8%, respectively.
`CCCn1c(SCCc2nc3sc4c(c3c(=O)[nH]2)CCCC4)nc2ccccc21`: the Efficacy worked out at 84.8% in the test with Trichinella spiralis [1] and 90.05% in the test on Trichinella spiralis [2]. In addition, the result in the test with Paramecium caudatum and in the test on Giardia muris was Active.
`CCOC(=O)c1sc2nc(CCSc3nc4cc(Cl)ccc4[nH]3)[nH]c(=O)c2c1C`: the Efficacy in the test with Trichinella spiralis [1] worked out at 0%; with Trichinella spiralis [2], 5.09%. For the same molecule, the outcome in the test with Paramecium caudatum and with Giardia muris was Active.

The values above are taken from ChEMBL document CHEMBL1629504, “Synthesis, antitrichinnellosis and antiprotozoal activity of some novel thieno[2,3-d]pyrimidin-4(3H)-ones containing benzimidazole ring” (2010).
